Data from ChEMBL document CHEMBL3259728, “Design, synthesis and biological evaluation of some novel substituted quinazolines as antitumor agents” (2014).

Experiments:
Type in all cases: functional
[1] = Growth inhibition of human Hs578T cells at 10 uM after 48 hrs by SRB assay; conditions: Hs-578T, read-out: GI
How it was run: (§1)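 NCI-60 primary one-dose screen run at the US NCI, with human tumour lines from nine cancer types. Compound added once at 10^-5 M, followed by 48 h incubation. End point was sulforhodamine B protein staining read spectrophotometrically. Result given as percent growth of treated cells against untreated controls, reported as % growth inhibition.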

[2] = test system: MDA-MB-231; test: Growth inhibition of human MDA-MB-231 cells at 10 uM after 48 hrs by SRB assay; conditions: MDA-MB-231, 48 h, read-out: GI; how it was run: as §1
[3] = Growth inhibition of human UO31 cells at 10 uM after 48 hrs by SRB assay; conditions: UO-31, 48 h, read-out: GI; how it was run: as §1
[4] = test system: CAKI-1; test: Growth inhibition of human CAKI-1 cells at 10 uM after 48 hrs by SRB assay; conditions: CAKI-1, 48 h, read-out: GI
How it was run: (§2)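 NCI primary one-dose screen. A single concentration of 10^-5 M was added to the cell culture, followed by 48 h incubation and an SRB protein-dye endpoint read spectrophotometrically. Results are growth percentage relative to untreated control cells, reported as % growth inhibition.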

[5] = Growth inhibition of human OVCAR4 cells at 10 uM after 48 hrs by SRB assay; conditions: OVCAR-4, 48 h, read-out: GI; how it was run: as §1
[6] = test system: IGROV-1; test: Growth inhibition of human IGROV1 cells at 10 uM after 48 hrs by SRB assay; conditions: IGROV-1, 48 h, read-out: GI; how it was run: as §1
[7] = test system: SK-MEL-5; test: Growth inhibition of human SK-MEL-5 cells at 10 uM after 48 hrs by SRB assay; conditions: SK-MEL-5, 48 h, read-out: GI; how it was run: as §1
[8] = Growth inhibition of human LOXIMVI cells at 10 uM after 48 hrs by SRB assay; conditions: LOX IMVI, read-out: GI; how it was run: as §1
[9] = test system: SNB-75; test: Growth inhibition of human SNB75 cells at 10 uM after 48 hrs by SRB assay; conditions: SNB-75, 48 h, read-out: GI; how it was run: as §1
[10] = Growth inhibition of human HCC2998 cells at 10 uM after 48 hrs by SRB assay; conditions: HCC 2998, 48 h, read-out: GI; how it was run: as §1
[11] = test system: COLO 205; test: Growth inhibition of human COLO205 cells at 10 uM after 48 hrs by SRB assay; conditions: COLO 205, 48 h, read-out: GI; how it was run: as §2
[12] = test system: NCI-H460; test: Growth inhibition of human NCI-H460 cells at 10 uM after 48 hrs by SRB assay; conditions: NCI-H460, 48 h, read-out: GI; how it was run: as §1
[13] = Growth inhibition of human HOP92 cells at 10 uM after 48 hrs by SRB assay; conditions: HOP-92, 48 h, read-out: GI; how it was run: as §1
[14] = test system: NCI-H226; test: Growth inhibition of human NCI-H226 cells at 10 uM after 48 hrs by SRB assay; conditions: NCI-H226, 48 h, read-out: GI; how it was run: as §1
[15] = test system: HOP-62; test: Growth inhibition of human HOP62 cells at 10 uM after 48 hrs by SRB assay; conditions: HOP-62, 48 h, read-out: GI; how it was run: as §1
[16] = Growth inhibition of human EKVX cells at 10 uM after 48 hrs by SRB assay; conditions: read-out: GI; how it was run: as §1
[17] = Growth inhibition of human MOLT4 cells at 10 uM after 48 hrs by SRB assay; conditions: MOLT-4, 48 h, read-out: GI; how it was run: as §1
[18] = test system: HL-60(TB); test: Growth inhibition of human HL-60(TB) cells at 10 uM after 48 hrs by SRB assay; conditions: HL-60, 48 h, read-out: GI
How it was run: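 NCI 60-cell-line primary screen: compound added at single concentration 10^-5 M, cultures incubated 48 h; end point by sulforhodamine B protein staining read spectrophotometrically; result given as growth percentage of treated versus untreated control cells, reported as % growth inhibition.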

[19] = test system: CCRF-CEM; test: Growth inhibition of human CCRF-CEM cells at 10 uM after 48 hrs by SRB assay; conditions: read-out: GI; how it was run: as §2
[20] = Growth inhibition of human OVCAR8 cells at 10 uM after 48 hrs by SRB assay; conditions: OVCAR-8, 48 h, read-out: GI; how it was run: as §1

Row | Compound | inhibition of growth at 10 µM [1] | inhibition of growth at 10 µM [2] | inhibition of growth at 10 µM [3] | inhibition of growth at 10 µM [4] | inhibition of growth at 10 µM [5] | inhibition of growth at 10 µM [6] | inhibition of growth at 10 µM [7] | inhibition of growth at 10 µM [8] | inhibition of growth at 10 µM [9] | inhibition of growth at 10 µM [10] | inhibition of growth at 10 µM [11] | inhibition of growth at 10 µM [12] | inhibition of growth at 10 µM [13] | inhibition of growth at 10 µM [14] | inhibition of growth at 10 µM [15] | inhibition of growth at 10 µM [16] | inhibition of growth at 10 µM [17] | inhibition of growth at 10 µM [18] | inhibition of growth at 10 µM [19] | inhibition of growth at 10 µM [20]
1 | Cc1ccc(C(=O)Nc2ccc(Cl)cc2C(=O)NCc2ccccc2)cc1 | 21% | < 10% | 24% | 23% | 21% | 16% | 22% | 21% | 33% | 14% | < 10% | < 10% | < 10% | < 10% | 12% | 20% | 49% | 49% | 27% | 13%
2 | Cc1ccc(C(=O)Nc2ccc(Cl)cc2C(=O)Nc2ccccc2)cc1 | < 10% | 16% | < 10% | 18% | 11% | < 10% | 13% | < 10% | 28% | < 10% | < 10% | < 10% | < 10% | < 10% | 29% | < 10% |  |  |  | < 10%
3 | Cc1ccc(C(=O)Nc2ccc(Cl)cc2C(=O)Nc2ccccn2)cc1 | < 10% | < 10% | 13% | 20% | 22% | 14% | 39% | < 10% | 24% | < 10% | < 10% | < 10% | < 10% | < 10% | < 10% | 12% |  | 16% | 29% | < 10%
4 | Cc1ccc(-c2nc3ccc(Cl)cc3c(=O)n2NC(=O)CN)cc1 | < 10% | < 10% | 11% | 14% | < 10% | < 10% | < 10% | < 10% | 15% | < 10% | < 10% | < 10% | < 10% | 11% | 15% | 22% | < 10% | < 10% | 14% | < 10%
